Test results from ChEMBL document CHEMBL2406905, “Improving the antibacterial activity and selectivity of an ultra short peptide by hydrophobic and hydrophilic amino acid stretches” (Bioorg Med Chem Lett, 2013).
Activity calls are given as the source filed them. The calls are words filed in the database; no cut-off is given here.

Experiments:
[1] = Therapeutic index, ratio of MHC for human RBC to MIC for Staphylococcus epidermidis ATCC 12228; conditions: human red blood cells (RBC), read-out: TI
Summary of the method: (§1)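 Index was calculated as MHC/MIC. MHC was the lowest peptide concentration producing 5% hemolysis of human red blood cells. MIC was the concentration giving >90% inhibition of bacterial growth (OD600) after 24 h at 37 °C in nutrient broth, with bacteria starting at OD600 0.001.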

[2] = Hemolytic activity in human RBC at 1 to 91 ug/ml; type: ADME, cell-based; conditions: erythrocyte
Summary of the method: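 Human red blood cells were exposed to peptide. Minimal hemolytic concentration was taken as the lowest peptide concentration producing 5% hemolysis.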

[3] = (§2) Antibacterial activity against Vibrio cholerae non-O1 non-O139 assessed as growth inhibition after 24 hrs; type: functional; conditions: for MIC90: Vibrio cholerae, non-O139, 24 h
Escherichia coli [4] = test: Antibacterial activity against Escherichia coli ATCC 25922 assessed as growth inhibition after 24 hrs; type: functional
Summary of the method: (§3)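 Log-phase bacteria adjusted to OD600 0.001 in nutrient broth. Peptide dilutions in 20 mM Tris–HCl pH 7.4 were added; buffer alone served as control. Incubation was 37 °C for 24 h. % inhibition was calculated from the OD600 change (24 h minus time zero) relative to the control change. MIC was the concentration giving >90% growth inhibition.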

[5] = Therapeutic index, ratio of MHC for human RBC to MIC for Escherichia coli ATCC 25922; conditions: human red blood cells (RBC), read-out: TI; summary of the method: as §1
Pseudomonas aeruginosa = test: Antibacterial activity against Pseudomonas aeruginosa ATCC 27853 assessed as growth inhibition after 24 hrs; type: functional; summary of the method: as §3
Staphylococcus aureus = test: Antibacterial activity against Staphylococcus aureus ATCC 25923 assessed as growth inhibition after 24 hrs; type: functional; conditions: for MIC90: Staphylococcus aureus, ATCC 25923, 24 h; summary of the method: as §3
Salmonella typhi [6] = test: Antibacterial activity against Salmonella typhi DMST 22842 assessed as growth inhibition after 24 hrs; type: functional, Salmonella enterica subsp. enterica serovar Typhi; conditions: for MIC90: Salmonella enterica, DMST 22842, 24 h
[7] = Therapeutic index, ratio of MHC for human RBC to MIC for Salmonella typhi DMST 22842; conditions: human red blood cells (RBC), read-out: TI; summary of the method: as §1
[8] = Therapeutic index, ratio of MHC for human RBC to MIC for Staphylococcus aureus ATCC 25923; conditions: human red blood cells (RBC), read-out: TI; summary of the method: as §1
[9] = Therapeutic index, ratio of MHC for human RBC to MIC for Vibrio cholerae non-O1 non-O139; conditions: human red blood cells (RBC), read-out: TI; summary of the method: as §1
[10] = tested on: Staphylococcus epidermidis; test: Antibacterial activity against Staphylococcus epidermidis ATCC 12228 assessed as growth inhibition after 24 hrs; type: functional; conditions: for MIC90: Staphylococcus epidermidis, ATCC 12228, 24 h; summary of the method: as §3
Vibrio cholerae non-O1 = test: as §2; type: functional
Escherichia coli [11] = test: Bactericidal activity against Escherichia coli ATCC 25922 assessed as reduction in CFU at 11 ug/mL after 48 hrs; type: functional; set-up: scale not given: the % may be the effect or the level left
Summary of the method: (§4)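 After the 24 h, 37 °C broth-microdilution exposure (log-phase inoculum at OD600 0.001, peptide in 20 mM Tris–HCl pH 7.4), 5 μL from each well was plated on agar and incubated at 37 °C for 48 h. 100% bactericidal concentration was the concentration giving a 99.9% CFU reduction from the starting inoculum.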

Salmonella typhi [12] = test: Bactericidal activity against Salmonella typhi DMST 22842 assessed as reduction in CFU at 23 ug/mL after 48 hrs; type: functional, Salmonella enterica subsp. enterica serovar Typhi; set-up: scale not given: the % may be the effect or the level left
Summary of the method: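 Bacteria at OD600 0.001 in nutrient broth were exposed to peptide in 20 mM Tris–HCl (pH 7.4) at 37 °C for 24 h. A sample from each well was then plated on agar and incubated at 37 °C for 48 h. Bactericidal activity was taken as a 99.9% CFU reduction versus the starting inoculum.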

[13] = tested on: Staphylococcus epidermidis; test: Bactericidal activity against Staphylococcus epidermidis ATCC 12228 assessed as reduction in CFU at 23 ug/mL after 48 hrs; type: functional; set-up: scale not given: the % may be the effect or the level left; summary of the method: as §4
Escherichia coli [14] = test: Antibacterial activity against Escherichia coli ATCC 25922 assessed as appearance of blebs on cell surface at 10 X MIC after 1 min by SEM analysis; type: functional, organism-based
Summary of the method: (§5)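 Bacterial suspension at OD600 0.1 was exposed to peptide at 10× MIC for 1 min and 60 min. The negative control was 20 mM Tris–HCl buffer. Cell morphology was then examined by scanning electron microscopy.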

[15] = Therapeutic index, ratio of MHC for human RBC to MIC for Pseudomonas aeruginosa ATCC 27853; conditions: human red blood cells (RBC), read-out: TI; summary of the method: as §1
RAW264.7 = test: Cytotoxicity against mouse RAW264.7 cells assessed as cell viability at 1 to 91 ug/ml after 48 hrs by MTT assay; type: cell-based; conditions: raw264.7, 48 h
Summary of the method: (§6)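 Monolayer cell viability was read by MTT. Results are given as mean ± SEM (n = 8). Significance was tested by one-way ANOVA with Scheffe's multiple range test (p < 0.05).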

Vero = test: Cytotoxicity against african green monkey Vero cells assessed as cell viability at 1 to 91 ug/ml after 48 hrs by MTT assay; type: cell-based; conditions: chlorocebus sabaeus; summary of the method: as §6
Salmonella typhi [16] = test: Antibacterial activity against Salmonella typhi DMST 22842 assessed as appearance of rough and wavy cell morphology at 10 X MIC after 1 min by SEM analysis; type: functional, organism-based; conditions: Salmonella enterica subsp. enterica serovar Typhi
Summary of the method: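 Bacterial suspension (OD600 0.1) was incubated with peptide at 10×MIC for 1 and 60 min, with 20 mM Tris–HCl buffer as negative control. Cell morphology was examined by scanning electron microscopy.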

Escherichia coli [17] = test: Bactericidal activity against Escherichia coli ATCC 25922 assessed as reduction in CFU at 46 ug/mL after 48 hrs; type: functional; set-up: scale not given: the % may be the effect or the level left; summary of the method: as §4
[18] = tested on: Staphylococcus epidermidis; test: Antibacterial activity against Staphylococcus epidermidis ATCC 12228 assessed as appearance of rough and wavy cell morphology at 10 X MIC after 1 min by SEM analysis; type: functional, organism-based; summary of the method: as §5
[19] = Escherichia coli, ATCC 25922, 24 h
[20] = Pseudomonas aeruginosa, ATCC 27853, 24 h

Row | Substance | selectivity ratio [1] | Activity [2] | MIC90 [3] [µg/mL] | growth inhibition (GI) (Escherichia coli [4]) [%] | MIC90 (Escherichia coli [4]; [19]) [µg/mL] | selectivity ratio [5] | MIC90 (Pseudomonas aeruginosa) | growth inhibition (GI) (Staphylococcus aureus) [%] | MIC90 (Staphylococcus aureus) [µg/mL] | growth inhibition (GI) (Salmonella typhi [6]) [%] | MIC90 (Salmonella typhi [6]) [µg/mL] | selectivity ratio [7] | selectivity ratio [8] | selectivity ratio [9] | MIC90 [10] [µg/mL] | MIC90 (Vibrio cholerae non-O1) | Activity [13] | selectivity ratio [15] | MIC90 (Pseudomonas aeruginosa; [20]) [µg/mL] | growth inhibition (GI) [10] [%] | also measured
1 | H-NGVQPWYKWWKWWKKWW-NH2 | 0.06 | Toxic | 91 | <90 | > 91 | < 0.06 | inactive | <90 | > 91 | <90 | > 91 | < 0.06 | < 0.06 | 0.06 | 91 |  |  |  |  |  | 
2 | H-NGVQPKYKWWKWWKKWWW-NH2 | 1 | Toxic |  |  | 11 | 2 | inactive | <90 | > 91 |  | 23 | 1 | < 0.5 |  | 23 | inactive | 100% |  |  |  | Activity (Escherichia coli [11]): 100%; Activity (Salmonella typhi [12]): 100%; Activity (Escherichia coli [14]): Active
3 | H-NGVQPKYRWWRWWRRWWWW-NH2 | 0.06 | Toxic |  | <90 | > 91 | < 0.06 |  | <90 | > 91 | <90 | > 91 | < 0.06 | < 0.06 |  | 91 | inactive |  | < 0.06 | > 91 |  | growth inhibition (GI) (Pseudomonas aeruginosa): <90%
4 | H-RWWRWWRRWW-NH2 | < 0.02 | Toxic | 23 | <90 | > 91 | < 0.02 |  | <90 | > 91 | <90 | > 91 | < 0.02 | < 0.02 | 0.08 | > 91 |  |  | 0.04 | 46 | <90 | 
5 | H-NGVQPKYKWWKWWKKWW-NH2 | 2 | Non-toxic | 11 |  | 11 | 4 |  |  | 46 |  | 23 | 2 | 1 | 4 | 23 |  | 100% | 0.5 | 91 |  | Activity (RAW264.7): Non-toxic; Activity (Escherichia coli [11]): 100%; Activity (Vero): Non-toxic; Activity (Escherichia coli [14]): Active
6 | H-NGVQPKYRWWRWWRRWW-OH | 1 | Toxic |  |  | 46 | 0.5 | inactive | <90 | > 91 | <90 | > 91 | < 0.25 | < 0.25 |  | 23 | inactive | Active |  |  |  | Activity (RAW264.7): Toxic; Activity (Salmonella typhi [16]): Active; Activity (Vero): Toxic; Activity (Escherichia coli [17]): 100%; Activity [18]: Active
7 | H-NGVQPKYRWWRWWRRWW-NH2 | 2 | Non-toxic | 46 |  | 46 | 1 | inactive |  | 91 |  | 23 | 2 | 0.5 | 1 | 23 |  | Active |  |  |  | Activity (RAW264.7): Non-toxic; Activity (Salmonella typhi [16]): Active; Activity (Vero): Non-toxic; Activity (Escherichia coli [17]): 100%; Activity [18]: Active
8 | H-NGVQPKYRWWRWWRRWWW-OH | 0.25 | Toxic |  | <90 | > 91 | < 0.25 | inactive | <90 | > 91 | <90 | > 91 | < 0.25 | < 0.25 |  | 91 | inactive |  |  |  |  | 
9 | H-RWWRWWRRWWW-NH2 | < 0.02 | Toxic | > 91 |  |  |  | inactive | <90 | > 91 | <90 | > 91 | < 0.02 | < 0.02 | < 0.02 | > 91 |  |  |  |  | <90 | growth inhibition (GI) [3]: <90%; MIC90 (Escherichia coli [4]): inactive
10 | H-NGVQPKY-OH |  |  | > 200 | <90 | > 200 |  |  | <90 | > 200 | <90 | > 200 |  |  |  | > 200 |  |  |  | > 200 | <90 | growth inhibition (GI) [3]: <90%; growth inhibition (GI) (Pseudomonas aeruginosa): <90%
